# Screening results (PubChem)
# Only some compounds are listed: those with a hit (about 4.5% of all), similar ones and a draw of the others.
# TAAR1 antagonist = antagonists of human TAAR1; AID 624466; inhibition, % at 3 µM; CHO RD-HGA16 TAAR1, Fluo-8 calcium fluorescence, antagonist; hit rate 1.5% among 360,000;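 active means inhibition above a per-plate cutoff, the mean inhibition of test compounds on that plate plus 3 SD, cut at about 49% in these data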;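 further: 0% = DMSO plus EC80 beta-PEA response and 100% = DMSO alone without agonist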
#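 Test system: CHO RD-HGA16 cells bearing hTAAR1 | Reagent: β-PEA, EC80 | Compound dosing: 3 µM, single point | Schedule: Dye loading 75 min at 37 °C, then 30 min room temperature | Signal: Calcium fluorescence with Fluo-8 | Evaluation: Percent inhibition of PEA-evoked calcium signal, max/basal emission ratio | Control set: DMSO-only wells and EC80 β-PEA-stimulated wells | Repeats: Singlicate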
# CHO parental Ca = signal in parental CHO cells, OX1R antagonist counter-screen; inhibition, % at 5.6 µM; parental CHO-K1, ATP-induced calcium, Fluo-8 fluorescence; AID 463079; hit rate 0.63% among 330,000;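 active means inhibition above that plate's mean sample inhibition plus 3 SD, cut at about 26% in these data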;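 further: 0% = ATP-challenged DMSO wells and 100% = DMSO wells without ATP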
#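 Measured by: calcium-sensitive Fluo-8 fluorescence / Test system: CHO parental line / Controls: ATP-challenged DMSO wells low, unchallenged DMSO wells high / Measure: % inhibition / Compound: single nominal dose of 5.6 µM per compound / Replicates: single well per compound, no replicates / Reagent: ATP as calcium-mobilizing challenge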
# TAAR1 agonist = agonists of human TAAR1; CHO RD-HGA16 TAAR1, Fluo-8 calcium fluorescence; vehicle wells 0%, saturating PEA agonist 100%; AID 624467; Q96RJ0; activation, % at 3 µM; hit rate 0.99% among 360,000;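 active means activation above the mean activation of all test compounds in the run plus 3 SD, cut at about 38% in these data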
#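 Repeats: no replicates (n 1) | Material: CHO-derived RD-HGA16 cells with stable Gα16 and human TAAR1 | Technique: Kinetic Fluo-8 calcium fluorescence | Schedule: 17-24 h seeding, 75 min 37 °C dye, 30 min RT | Evaluation: % activation from peak over basal fluorescence ratio, DMSO-to-PEA scaled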
# OX1R antag-1 = blocks the human orexin 1 receptor | CHO/OX1R cells, Fluo-8 calcium fluorescence, orexin A | hit rate 0.43% among 330,000 | AID 434989 | O43613 | inhibition, % at 5 µM;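 active means inhibition above its plate's threshold, mean inhibition of all tested compounds on the plate plus 3 SD, cut at about 37% in these data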;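 further: 0% = orexin A challenge wells and 100% = SB-334867-A antagonist wells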
# GPR7 antag = antagonists of human GPR7 (neuropeptides B/W receptor 1); inhibition, % at 4.4 µM; hit rate 1.1% among 290,000; AID 1861; GPR7-expressing cells, fluorescence antagonist assay; P48145; in the data active means inhibition above about 16%, passing the limit was not always enough;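 further: cells stimulated with the agonist NPW; 0% = agonist with vehicle and 100% = vehicle without agonist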
# Target sequence (P48145 whole entry, looked up): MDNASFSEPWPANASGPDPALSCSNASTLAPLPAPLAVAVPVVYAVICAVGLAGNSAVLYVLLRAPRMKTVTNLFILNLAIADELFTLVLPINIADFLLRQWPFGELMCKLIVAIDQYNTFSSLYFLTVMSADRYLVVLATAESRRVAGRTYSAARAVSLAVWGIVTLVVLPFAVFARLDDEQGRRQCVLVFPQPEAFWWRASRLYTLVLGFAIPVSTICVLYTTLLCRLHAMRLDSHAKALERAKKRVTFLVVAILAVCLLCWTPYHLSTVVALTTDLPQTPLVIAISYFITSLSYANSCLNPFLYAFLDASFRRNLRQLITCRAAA
# OX1R antag-2 = OX1R (human) antagonism; AID 485270; OX1R-expressing cells, FRET antagonist read-out; inhibition, % at 6.6 µM; hit rate 1.8% among 330,000; O43613; in the data active means inhibition mostly above about 38%, no sharp cut-off; inactive means mostly below about 40%;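 further: 0% = agonist challenge alone and 100% = reference antagonist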
# * = called active by the depositor; . = not tested or not shown.
SMILES,TAAR1 antagonist,CHO parental Ca,TAAR1 agonist,OX1R antag-1,GPR7 antag,OX1R antag-2
N#C/C(=C/c1ccc(-c2cc([N+](=O)[O-])ccc2Cl)o1)C(N)=O,2,9,3,14,-2,54*
O=C(N/N=C/c1ccc(O)cc1)Nc1cccc2nsnc12,67*,3,38*,13,-22,34
O=c1[nH]nc(Sc2ccccc2)c(=S)[nH]1,3,.,1,.,.,.
O=C(/C=C/c1ccco1)Nc1ccc(Oc2ccc(Cl)cc2)cc1,78*,17,10,11,7,66
O=C(COc1ccc(Cl)cc1Cl)Nc1ccccc1NS(=O)(=O)c1cccs1,0,19,6,-11,-12,52*
O=C1CS/C(=N/N=C/c2ccc(OS(=O)(=O)c3ccccc3)cc2)N1,3,1,-1,0,-1,70*
CSCCC1COC(c2cccs2)=N1 (centres undefined),-12,1,3,-9,-22,2
COc1ccc(NC(=O)c2ccc(Cl)c(S(=O)(=O)N3CCc4ccccc4C3)c2)cn1,66*,14,26,-9,-1,18
COC(=O)CC1(C(=O)OC)Oc2ccc(Br)cc2C(=O)N1c1ccc(Br)cc1Cl (centres undefined),17,-10,5,-16,0,20
CCn1c(SCC(=O)NCc2ccco2)nc2ccccc2c1=O,-3,-9,9,-12,-3,22
Nc1c(Cl)ncnc1N/N=C/c1ccc2ccccc2n1,3,34,4,35,-5,75*
N#Cc1c(-c2ccccc2)nc(-c2ccccc2)nc1N1CCOCC1,17,-12,41*,-19,5,12
Cc1cccc(N2CCN(C(=O)Cn3sc4nc(C)cc(C)c4c3=O)CC2C)c1 (centres undefined),.,36*,.,40,5,5
COc1ccc(-n2nnnc2SCc2nc3ccccc3s2)cc1,15,4,2,-15,1,25
O=C(CSc1cccc2cccnc12)Nc1ccc(S(=O)(=O)N2CCOCC2)cc1,-7,38*,2,17,-10,16
N=c1c(C(=O)NCCN2CCOCC2)cc2c(=O)n3ccccc3nc2n1CCc1ccccc1,-13,-7,16,1,24,62*
O=C(CN1C(=O)/C(=C/c2ccccc2)Sc2ccccc21)NCCCN1CCOCC1,-1,-18,0,-1,-2,9
CSc1cccc(N2CC(C(=O)N(Cc3nnc(-c4ccccc4Cl)o3)C3CC3)CC2=O)c1 (centres undefined),25,-10,8,5,7,58*
Cc1ccc2nc(C(O)C(O)c3nc4ccc(C)cc4[nH]3)[nH]c2c1 (centres undefined),-7,-27,38*,-24,-3,-14
COC(=O)c1cnc(Nc2nc(C(N)COCc3ccccc3)cs2)nc1C(F)(F)F (centres undefined),-2,.,13,.,.,.
CN(C)S(=O)(=O)c1cccc(NC(=O)c2ccccc2SCC(=O)N2CCCC2)c1,-4,.,3,.,.,.
COC(=O)[C@]12C[C@H](CC(=O)N3CCC(c4ccccc4)CC3)C(=O)N(CCC3=CCCCC3)C1=C[C@H](C(C)(C)C)O[C@@H]2C,-34,.,-1,.,.,.
CN(CC(=O)NCC(c1ccco1)N1CCCCC1)S(=O)(=O)c1ccc(Cl)cc1 (centres undefined),-19,22,-2,-17,.,20
C[C@H](CO)N1C[C@H](C)[C@H](CN(C)C(=O)NC2CCCCC2)Oc2cc(-c3cccnc3)ccc2S1(=O)=O,16,.,1,.,.,.
N=C1/C(=C/c2coc3ccccc3c2=O)C(=O)N=C2SC(c3ccco3)=NN12,.,-10,.,-12,9,3
Cc1ccc(S(=O)(=O)N=N/C=C2\C=CC=CN2O)cc1,6,.,1,.,.,.
CSc1ccccc1NC(=O)CSc1nnc(Cc2ccccc2)o1,-7,-21,0,-31,3,4
O=C1NC[C@H](CCCCN2C[C@H](Cc3ccccc3)N(CCC3CCCCC3)C(=O)C2=O)N(CC2CCCCC2)C1=O,-3,.,0,.,.,.
FC(F)(F)c1nc(-c2ccncc2)ncc1-c1nnnn1-c1ccccc1,5,-23,4,-10,-7,15
CN(C(=O)C1CCCN(c2ncnc3c2nc2n3CCCCC2)C1)c1cccc(Cl)c1 (centres undefined),0,-20,3,4,-4,40*
